Experimental data published in ChEMBL document CHEMBL1124947, “Cationic antiprotozoal drugs. Trypanocidal activity of 2-(4'-formylphenyl)imidazo[1,2-a]pyridinium guanylhydrazones and related derivatives of quaternary heteroaromatic compounds” (J Med Chem, 1990).

What was measured:
Format in all cases: functional
Mus musculus [1] = assay: Trypanocidal Activity at I.C.E. value 0.24 when administered subcutaneously.
Outline: (§1)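 Blood-stage T. rhodesiense infection came from a standard inoculum lethal to all untreated mice. Drug was given by subcutaneous injection to groups of five mice. Survival beyond 30 days counted as cure. […] Sub-curative doses scored 0, and data were normalized at each dose.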

Mus musculus [2] = assay: Trypanocidal Activity at I.C.E. value 0.52 when administered subcutaneously.; outline: as §1
Mus musculus [3] = assay: Trypanocidal Activity at I.C.E. value 0.47 when administered subcutaneously.; outline: as §1
Mus musculus [4] = assay: Trypanocidal Activity at I.C.E. value 0.32 when administered subcutaneously.; outline: as §1
Mus musculus [5] = assay: Trypanocidal Activity at I.C.E. value 0.36 when administered subcutaneously.
Mus musculus [6] = assay: Trypanocidal Activity at I.C.E. value 0.17 when administered subcutaneously.
[7] = tested on: Trypanosoma brucei rhodesiense; assay: In Vitro measurement of inhibition of thymidine uptake in cell culture of Trypanosoma rhodesiense; conditions: read-out: ID50 (the source's name)
Outline: (§2)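 Parasites harvested from infected rats and incubated 3 h across a drug concentration series, usually 0.1–100 µg/mL. Incorporation of radiolabeled thymidine measured. ID50 is the concentration (µg/mL) producing 50% inhibition.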

[8] = tested on: Trypanosoma brucei rhodesiense; assay: In Vitro measurement of inhibition of leucine uptake in cell culture of Trypanosoma rhodesiense; conditions: read-out: ID50 (the source's name)
Outline: (§3)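 Trypanosomes harvested from infected rats, cultured 3 h with several concentrations of drug, usually 0.1–100 µg/mL. Radiolabeled L-leucine uptake measured. ID50 is the concentration in µg/mL giving 50% inhibition of incorporation.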

Mus musculus [9] = assay: Trypanocidal Activity at I.C.E. value 0.45 when administered subcutaneously.; outline: as §1
Mus musculus [10] = assay: Trypanocidal Activity at I.C.E. value 0.29 when administered subcutaneously.; outline: as §1
Mus musculus [11] = assay: Trypanocidal Activity at I.C.E. value 0.57 when administered subcutaneously.
Outline: (§4)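 Mice, in groups of five per dose, were given a standard inoculum of blood-stage T. rhodesiense that is lethal to all untreated controls, then dosed subcutaneously. Usually 11 dose levels were used (2^n × 0.42 mg/kg).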

Mus musculus [12] = assay: Trypanocidal Activity at I.C.E. value 0.57 when administered perorally.
Mus musculus [13] = assay: Trypanocidal Activity at I.C.E. value 0.44 when administered subcutaneously.; outline: as §1
Mus musculus [14] = assay: Trypanocidal Activity at I.C.E. value 0.16 when administered subcutaneously.
Mus musculus [15] = assay: Trypanocidal Activity at I.C.E. value 0.65 when administered subcutaneously.; outline: as §4
Mus musculus [16] = assay: Trypanocidal Activity at I.C.E. value 0.38 when administered subcutaneously.; outline: as §1
Mus musculus [17] = assay: Trypanocidal Activity at I.C.E. value 0.34 when administered subcutaneously.; outline: as §1
[18] = tested on: Trypanosoma brucei rhodesiense; assay: In Vitro measurement of inhibition of Leucine uptake in cell culture of Trypanosoma rhodesiense.; conditions: read-out: ID50 (the source's name); outline: as §3
[19] = tested on: Trypanosoma brucei rhodesiense; assay: In Vitro measurement of inhibition of thymidine uptake in cell culture of Trypanosoma rhodesiense.; conditions: read-out: ID50 (the source's name); outline: as §2
Mus musculus [20] = assay: Trypanocidal Activity at I.C.E. value 0.39 when administered subcutaneously.; outline: as §1

Question: `Br.Cc1ccn2cc(-c3ccc(/C=N/NC(=N)N4CCN(C)CC4)cc3)[n+](C)c2c1.[Br-]` was tested. Which CD50 (Mus musculus [1]) did it give?
Answer: 3.3 mg/kg

Question: With `Br.CCNC(=N)N/N=C/c1ccc(OCc2cn3c(C)cccc3[n+]2C)cc1.[Br-]` as the molecule, how does the CD50 (Mus musculus [2]) read?
Answer: 0.4 mg/kg

Question: Which CD50 (Mus musculus [1]) does the source give for `Br.CCCC/N=C(/NCCCC)N/N=C/c1ccc(-c2cn3ccc(C)cc3[n+]2C)cc1.[Br-]` here?
Answer: 53 mg/kg

Question: For `Br.Cc1c(-c2ccc(/C=N/NC(=N)N3CCCC3)cc2)[n+](C)c2ccccn12.[Br-]`, which CD50 (Mus musculus [3]) is on record?
Answer: 0.2 mg/kg

Question: Which CD50 (Mus musculus [4]) does the source give for `Br.C/N=C(/NC)N/N=C/c1ccc(OCc2cn3c(C)cccc3[n+]2C)cc1.[Br-]` here?
Answer: 3.3 mg/kg

Question: With `Br.C=CC[n+]1c(-c2ccc(/C=N/NC(=N)N)cc2)cn2ccccc21.[Br-]` as the molecule, how does the CD50 (Mus musculus [5]) read?
Answer: 0.4 mg/kg

Question: Which results are given for `CC(=O)Nc1ccc(-c2cn3ccc4ccccc4c3[n+]2C)cc1.[Br-]`?
Answer: CD50 (Mus musculus [6]): 212 mg/kg; IC50 [7]: 3.2 µg/mL; IC50 [8]: 5.2 µg/mL

Question: For `Br.Cc1c(-c2ccc(/C=N/NC(=N)N)cc2)[n+](C)c2ccccn12.[Br-]`, which CD50 (Mus musculus [9]) is on record?
Answer: 0.2 mg/kg

Question: Which IC50 [7] does the source give for `Br.C[n+]1c(-c2ccc(/C=N/NC(=N)N)cc2)c([N+](=O)[O-])n2ccccc21.[Br-]` here?
Answer: 2.7 µg/mL

Question: What about the CD50 (Mus musculus [10]) of the same molecule?
Answer: 3.3 mg/kg

Question: What about the IC50 [8] of the same molecule?
Answer: 1.7 µg/mL

Question: For `Br.COc1ccc2n(c1)cc(-c1ccc(/C=N/NC(=N)SC)cc1)[n+]2C.[Br-]`, which CD50 (Mus musculus [3]) is on record?
Answer: 13 mg/kg

Question: How did the CD50 (Mus musculus [11]) turn out when `C[n+]1c(-c2ccc(/C=N/NC(=O)c3ccc(N)cc3)cc2)cn2ccccc21.Cc1ccc(S(=O)(=O)[O-])cc1` was run?
Answer: 0.8 mg/kg

Question: Which CD50 (Mus musculus [6]) does the source give for `Cc1ccc(S(=O)(=O)N/N=C/c2ccc(-c3cn4ccccc4[n+]3C)cc2)cc1.[Br-]` here?
Answer: 53 mg/kg

Question: `Br.Cn1c(COc2ccc(/C=N/NC3=NCCCN3)cc2)[n+](C)c2ccccc21.[Br-]` was tested. Which CD50 (Mus musculus [12]) did it give?
Answer: 6.6 mg/kg

Question: What about the CD50 (Mus musculus [2]) of the same molecule?
Answer: 1.6 mg/kg

Question: What about the IC50 [7] of the same molecule?
Answer: 4.4 µg/mL

Question: What about the IC50 [8] of the same molecule?
Answer: > 10 µg/mL

Question: For `Cc1ccc(S(=O)(=O)[O-])cc1.Cc1cccc2n1cc(-c1ccc(COc3ccc(/C=N/NC(=O)c4ccc(N)cc4)cc3)cc1)[n+]2C`, which CD50 (Mus musculus [13]) is on record?
Answer: 13 mg/kg

Question: With `Br.CCSc1ccc2n(c1)cc(-c1ccc(/C=N/NC(=N)SC)cc1)[n+]2C.[Br-]` as the molecule, how does the CD50 (Mus musculus [14]) read?
Answer: 106 mg/kg

Question: What does the source list for `C[n+]1c(-c2ccc(/C=N/NC(=N)N)cc2)cn2ccsc21.Cc1ccc(S(=O)(=O)O)cc1.Cc1ccc(S(=O)(=O)[O-])cc1`?
Answer: CD50 (Mus musculus [15]): 0.4 mg/kg; IC50 [7]: 1.4 µg/mL; IC50 [8]: 1.3 µg/mL

Question: Which CD50 (Mus musculus [16]) does the source give for `Br.C/N=C(/N/N=C/c1ccc(-c2cn3ccc(C)cc3[n+]2C)cc1)SC.[Br-]` here?
Answer: 26 mg/kg

Question: Which results are given for `C[n+]1c(-c2ccc(/C=N/NC(=N)NO)cc2)cn2ccsc21.Cc1ccc(S(=O)(=O)O)cc1.Cc1ccc(S(=O)(=O)[O-])cc1`?
Answer: CD50 (Mus musculus [2]): 0.8 mg/kg; IC50 [7]: 2 µg/mL; IC50 [8]: 1.7 µg/mL

Question: `Br.C[n+]1c(COc2ccc(/C=N/NC(=N)N)cc2)cn2ccccc21.[Br-]` was tested. Which CD50 (Mus musculus [3]) did it give?
Answer: 0.1 mg/kg

Question: And the IC50 [7]?
Answer: 0.8 µg/mL

Question: What about the IC50 [8] of the same molecule?
Answer: 0.9 µg/mL

Question: How did the CD50 (Mus musculus [6]) turn out when `Cc1ccc(S(=O)(=O)O)cc1.Cc1ccc(S(=O)(=O)[O-])cc1.Cc1cccc2n1cc(/C=N/NC(=N)NO)[n+]2C` was run?
Answer: 106 mg/kg

Question: How did the CD50 (Mus musculus [17]) turn out when `Br.C/N=C(\NC)N/N=C/c1ccc(OCc2n(C)c3ccccc3[n+]2C)cc1.[Br-]` was run?
Answer: 3.3 mg/kg

Question: Which CD50 (Mus musculus [16]) does the source give for `Br.C[n+]1c(-c2ccc(/C=N/NC(=N)NCCN3CCOCC3)cc2)cn2ccccc21.[Br-]` here?
Answer: 0.8 mg/kg

Question: And the IC50 [18]?
Answer: 11.7 µg/mL

Question: And the IC50 [19]?
Answer: 2.3 µg/mL

Question: Which IC50 [7] does the source give for `Cc1ccc2n(c1)cc(-c1ccc(/C=N/Nc3cc(N)[nH]n3)cc1)[n+]2C.[Br-]` here?
Answer: > 10 µg/mL

Question: What about the CD50 (Mus musculus [10]) of the same molecule?
Answer: 26 mg/kg

Question: What about the IC50 [8] of the same molecule?
Answer: > 10 µg/mL

Question: What does the source list for `Cc1ccc2n(c1)cc(-c1ccc(/C=N/Nc3nc[nH]n3)cc1)[n+]2C.[Br-]`?
Answer: CD50 (Mus musculus [20]): 13 mg/kg; IC50 [7]: 3.8 µg/mL

Question: For `C[n+]1c(-c2ccc(/C=N/Nc3cc(N)[nH]n3)cc2)cn2ccccc21.[Br-]`, which CD50 (Mus musculus [10]) is on record?
Answer: 13 mg/kg

Question: `C[n+]1c(-c2ccc(C(=N)NO)cc2)cn2ccccc21.[Cl-]` was tested. Which CD50 (Mus musculus [10]) did it give?
Answer: 53 mg/kg

Question: With `Br.CC(Cc1ccncc1)NC(=N)N/N=C/c1ccc(-c2cn3ccccc3[n+]2C)cc1.[Br-]` (centres undefined) as the molecule, how does the CD50 (Mus musculus [16]) read?
Answer: 0.8 mg/kg

Question: For `Cc1ccc2n(c1)cc(-c1ccc(C(=N)NO)cc1)[n+]2C.[Cl-]`, which CD50 (Mus musculus [14]) is on record?
Answer: 106 mg/kg

Question: For `C[n+]1c(COc2ccc(/C=N/Nc3nc[nH]n3)cc2)cn2ccccc21.[Br-]`, which IC50 [7] is on record?
Answer: 0.5 µg/mL

Question: And the IC50 [8]?
Answer: > 10 µg/mL

Question: For `Br.CC(Cc1c[nH]cn1)NC(=N)N/N=C/c1ccc(-c2cn3ccccc3[n+]2C)cc1.[Br-]` (centres undefined), which CD50 (Mus musculus [16]) is on record?
Answer: 1.6 mg/kg
